Results reported in ChEMBL document CHEMBL1255364, “Delayed development of linezolid resistance in Staphylococcus aureus following exposure to low levels of antimicrobial agents” (2008).
≈ marks a conversion by molar mass, not a printed value. Calls of active or inactive are those of the source. The calls are words filed in the database; no cut-off is given here.

Tests used:
Staphylococcus aureus [1] = assay: Suppression of drug resistance development in Staphylococcus aureus isolate EMRAS-15 assessed as prolonged length of subculture to develop Linezolid resistance at 4 times MIC and 0.25 times IC50 after 25 days; assay type: functional, organism-based
Outline: (§1)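 Stationary-phase MHB cultures were exposed for 6 h to linezolid at 4× MIC, with secondary agent(s) at 0.25× IC50. IC50 was the concentration halving growth rate by culture absorbance. A 5 μl aliquot was transferred to fresh drug-free medium and the cycle repeated. […] Four runs were done, with days to resistance averaged to the nearest day.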

Staphylococcus aureus [2] = assay: Suppression of drug resistance development in recA-deficient Staphylococcus aureus KB103 assessed as prolonged length of subculture to develop Linezolid resistance at 4 times MIC and 0.25 times IC50 after 20 days; assay type: functional, organism-based; outline: as §1
Staphylococcus aureus [3] = assay: Suppression of drug resistance development in Staphylococcus aureus RN4220 assessed as prolonged length of subculture to develop Linezolid resistance at 4 times MIC and 0.25 times IC50 after 25 days; assay type: functional, organism-based; outline: as §1
Staphylococcus aureus [4] = assay: Suppression of resistance related recombination in Staphylococcus aureus RN4220 at 0.25 times IC50 at 42 degC
Staphylococcus aureus [5] = assay: Suppression of drug resistance development in Staphylococcus aureus RN4220 assessed as assessed as prolonged length of subculture to develop Linezolid resistance at 0.25 times IC50
Staphylococcus aureus [6] = assay: Antibacterial activity against Staphylococcus aureus KM51 after 18 to 24 hrs by broth microdilution method selected after 16 ug/ml drug exposure for 6 hrs by culture absorbance method; assay type: functional
Outline: (§2)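 Broth microdilution in Mueller-Hinton broth per BSAC guidelines. MIC read as the lowest concentration completely inhibiting visible growth after 18 to 24 h at 37°C. Strains were linezolid-selected derivatives recovered from repeated 6-h linezolid exposure cycles.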

Staphylococcus aureus [7] = assay: Antibacterial activity against Staphylococcus aureus KM50 after 18 to 24 hrs by broth microdilution method selected after 16 ug/ml drug exposure for 6 hrs by culture absorbance method; assay type: functional; outline: as §2
Staphylococcus aureus [8] = assay: Suppression of drug resistance development in LZD intermediate-resistant Staphylococcus aureus KM183 assessed as prolonged length of subculture to develop Linezolid resistance at 4 times MIC and 0.25 times IC50 after 8 days; assay type: functional, organism-based; outline: as §1
Staphylococcus aureus [9] = assay: Antibacterial activity against Staphylococcus aureus KM52 after 18 to 24 hrs by broth microdilution method selected after 16 ug/ml drug exposure for 6 hrs by culture absorbance method; assay type: functional; outline: as §2
Staphylococcus aureus [10] = assay: Antibacterial activity against Staphylococcus aureus KM187 after 18 to 24 hrs by broth microdilution method selected after 16 ug/ml drug exposure for 6 hrs by culture absorbance method; assay type: functional; outline: as §2
Staphylococcus aureus [11] = assay: Antibacterial activity against Staphylococcus aureus KM53 after 18 to 24 hrs by broth microdilution method selected after 16 ug/ml drug exposure for 6 hrs by culture absorbance method; assay type: functional; outline: as §2
Staphylococcus aureus [12] = assay: Antibacterial activity against Staphylococcus aureus KM183 after 18 to 24 hrs by broth microdilution method selected after 16 ug/ml drug exposure for 6 hrs by culture absorbance method; assay type: functional; outline: as §2
Staphylococcus aureus [13] = assay: Suppression of drug resistance development in Staphylococcus aureus RN4220 assessed as assessed as prolonged length of subculture to develop Linezolid resistance at 0.25 times MIC; assay type: functional

CC(=O)O[C@H]1C[C@@]2(C)[C@@H](C[C@@H](O)[C@H]3[C@@]4(C)CC[C@@H](O)[C@@H](C)[C@@H]4CC[C@@]32C)/C1=C(\CCC=C(C)C)C(=O)O
Activity (Staphylococcus aureus [1]): Active
Activity (Staphylococcus aureus [2]): Active
Activity (Staphylococcus aureus [3]): Active
inhibition (Staphylococcus aureus [4]): Active

CO[C@H]1/C=C/O[C@@]2(C)Oc3c(C)c(O)c4c(O)c(c(/C=N/N5CCN(C)CC5)c(O)c4c3C2=O)NC(=O)/C(C)=C\C=C\[C@H](C)[C@H](O)[C@@H](C)[C@@H](O)[C@@H](C)[C@H](OC(C)=O)[C@@H]1C
Activity (Staphylococcus aureus [2]): Active
Activity (Staphylococcus aureus [3]): Active
inhibition (Staphylococcus aureus [4]): Active

O=C(O)c1cn(C2CC2)c2cc(N3CCNCC3)c(F)cc2c1=O [CIPROFLOXACIN]
Time (Staphylococcus aureus [5]): 14 days

CC(=O)NC[C@H]1CN(c2ccc(N3CCOCC3)c(F)c2)C(=O)O1 [LINEZOLID]
MIC (Staphylococcus aureus [6]): 32 µg/mL (≈ 94.9 µM)
Activity (Staphylococcus aureus [2]): Active
MIC (Staphylococcus aureus [7]): 32 µg/mL (≈ 94.9 µM)
Activity (Staphylococcus aureus [8]): Active
MIC (Staphylococcus aureus [9]): 32 µg/mL (≈ 94.9 µM)
MIC (Staphylococcus aureus [10]): 32 µg/mL (≈ 94.9 µM)
MIC (Staphylococcus aureus [11]): 32 µg/mL (≈ 94.9 µM)
MIC (Staphylococcus aureus [12]): 16 µg/mL (≈ 47.4 µM)

CO[C@@H]1[C@@H](OC(N)=O)[C@@H](O)[C@H](Oc2ccc3c(O)c(NC(=O)c4ccc(O)c(CC=C(C)C)c4)c(=O)oc3c2C)OC1(C)C [NOVOBIOCIN]
Time (Staphylococcus aureus [5]): 14 days

CN(C)[C@@H]1C(O)=C(C(N)=O)C(=O)[C@@]2(O)C(O)=C3C(=O)c4c(O)cccc4[C@@](C)(O)[C@H]3C[C@@H]12 [TETRACYCLINE]
Time (Staphylococcus aureus [5]): 14 days

GENTAMICIN
TIME (Staphylococcus aureus [13]): 336 h
